# Measurements reported in ChEMBL document CHEMBL4689842, “EUbOPEN Chemogenomics Library wave 1” (2021).
# Values joined by “and” are separate entries in the source; they are usually repeats but may differ in a detail not shown here. Equal entries are not always repeated.
# System: U2OS
# Assay: Multiplex assay against U2OS
# Assay type: toxicity, cell-based
# Conditions: human
# Summary of the method: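 At seeding, live cells were stained with Hoechst33342, BioTracker Green Microtubule Cytoskeleton Dye, MitoTracker Red and Annexin V Alexa Fluor 680. After compound addition they were imaged on a CQ1 microscope at 37°C and 5% CO2, and CellPathfinder machine-learning gating sorted them into Hoechst high-intensity objects or normal cells, with normal cells further split into healthy, pyknosed or fragmented nuclei and pyknosed cells into mitotic or apoptotic. Tubulin, mitochondrial-mass and membrane-permeability phenotypes are given as per cents of cells with healthy nuclei.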
# [1] = 12 h, 1 µM, compound concentration 1 uM, replicate 1
# [2] = 12 h, 1 µM, compound concentration 1 uM, replicate 2
# [3] = 12 h, 10 µM, compound concentration 10 uM, replicate 1
# [4] = 12 h, 10 µM, compound concentration 10 uM, replicate 2
# [5] = 24 h, 1 µM, compound concentration 1 uM, replicate 1
# [6] = 24 h, 1 µM, compound concentration 1 uM, replicate 2
# [7] = 24 h, 10 µM, compound concentration 10 uM, replicate 1
# [8] = 24 h, 10 µM, compound concentration 10 uM, replicate 2
# [9] = 48 h, 1 µM, compound concentration 1 uM, replicate 1
# [10] = 48 h, 1 µM, compound concentration 1 uM, replicate 2
# [11] = 48 h, 10 µM, compound concentration 10 uM, replicate 1
# [12] = 48 h, 10 µM, compound concentration 10 uM, replicate 2
structure (smiles),measurement,setting,value
O=C(c1cc2c(cc1F)OC(c1ccc(F)cc1)(c1ccc(Cl)cc1Cl)O2)N1CCOCC1 (stereo not drawn),Population Apoptotic (%),[1],57%
same,Population Fragmented Nuclei (%),[1],19%
same,Population Healthy Nuclei (%),[1],67%
same,Population Hoechst High Intensity Objects (%),[1],10%
same,Population Membrane Permeable-Phenotype (%),[1],7%
same,Population Mitochondria Different-Phenotype (%),[1],17%
same,Population Mitotic Cells (%),[1],42%
same,Population Normal (%),[1],89%
same,Population Pyknosed Nuclei (%),[1],13%
same,Total Cell Count,[1],120
same,Population Apoptotic (%),[2],50%
same,Population Fragmented Nuclei (%),[2],18%
same,Population Healthy Nuclei (%),[2],68%
same,Population Hoechst High Intensity Objects (%),[2],7%
same,Population Membrane Permeable-Phenotype (%),[2],9%
same,Population Mitochondria Different-Phenotype (%),[2],12%
same,Population Mitotic Cells (%),[2],50%
same,Population Normal (%),[2],92%
same,Population Pyknosed Nuclei (%),[2],12%
same,Population Tubulin-Different-Phenotype (%),[2],15%
same,Total Cell Count,[2],78
same,Population Apoptotic (%),[3],50%
same,Population Healthy Nuclei (%),[3],67%
same,Population Hoechst High Intensity Objects (%),[3],8%
same,Population Membrane Permeable-Phenotype (%),[3],46%
same,Population Mitotic Cells (%),[3],50%
same,Population Normal (%),[3],91%
same,Population Pyknosed Nuclei (%),[3],21%
same,Total Cell Count,[3],116
same,Population Apoptotic (%),[4],71%
same,Population Fragmented Nuclei (%),[4],10%
same,Population Healthy Nuclei (%),[4],78%
same,Population Hoechst High Intensity Objects (%),[4],4%
same,Population Membrane Permeable-Phenotype (%),[4],47%
same,Population Mitochondria Different-Phenotype (%),[4],96%
same,Population Mitotic Cells (%),[4],28%
same,Population Normal (%),[4],95%
same,Population Pyknosed Nuclei (%),[4],10%
same,Population Tubulin-Different-Phenotype (%),[4],100%
same,Total Cell Count,[4],52
same,Population Apoptotic (%),[5],44%
same,Population Fragmented Nuclei (%),[5],17%
same,Population Healthy Nuclei (%),[5],68%
same,Population Hoechst High Intensity Objects (%),[5],7%
same,Population Membrane Permeable-Phenotype (%),[5],5%
same,Population Mitochondria Different-Phenotype (%),[5],14%
same,Population Mitotic Cells (%),[5],55%
same,Population Normal (%),[5],92%
same,Population Pyknosed Nuclei (%),[5],14%
same,Population Tubulin-Different-Phenotype (%),[5],12%
same,Total Cell Count,[5],130
same,Population Apoptotic (%),[6],33%
same,Population Fragmented Nuclei (%),[6],5%
same,Population Healthy Nuclei (%),[6],88%
same,Population Hoechst High Intensity Objects (%),[6],10%
same,Population Membrane Permeable-Phenotype (%),[6],10%
same,Population Mitochondria Different-Phenotype (%),[6],15%
same,Population Mitotic Cells (%),[6],66%
same,Population Normal (%),[6],89%
same,Population Pyknosed Nuclei (%),[6],5%
same,Population Tubulin-Different-Phenotype (%),[6],21%
same,Total Cell Count,[6],85
same,Population Apoptotic (%),[7],67%
same,Population Fragmented Nuclei (%),[7],16%
same,Population Healthy Nuclei (%),[7],55%
same,Population Hoechst High Intensity Objects (%),[7],8%
same,Population Membrane Permeable-Phenotype (%),[7],48%
same,Population Mitochondria Different-Phenotype (%),[7],98%
same,Population Mitotic Cells (%),[7],32%
same,Population Normal (%),[7],91%
same,Population Pyknosed Nuclei (%),[7],28%
same,Population Tubulin-Different-Phenotype (%),[7],100%
same,Total Cell Count,[7],137
same,Population Apoptotic (%),[8],66%
same,Population Fragmented Nuclei (%),[8],8%
same,Population Healthy Nuclei (%),[8],62%
same,Population Hoechst High Intensity Objects (%),[8],6%
same,Population Membrane Permeable-Phenotype (%),[8],64%
same,Population Mitochondria Different-Phenotype (%),[8],100%
same,Population Mitotic Cells (%),[8],33%
same,Population Normal (%),[8],93%
same,Population Pyknosed Nuclei (%),[8],29%
same,Total Cell Count,[8],58
same,Population Apoptotic (%),[9],62%
same,Population Fragmented Nuclei (%),[9],14%
same,Population Healthy Nuclei (%),[9],75%
same,Population Hoechst High Intensity Objects (%),[9],7%
same,Population Membrane Permeable-Phenotype (%),[9],4%
same,Population Mitochondria Different-Phenotype (%),[9],11%
same,Population Mitotic Cells (%),[9],37%
same,Population Normal (%),[9],92%
same,Population Pyknosed Nuclei (%),[9],9%
same,Population Tubulin-Different-Phenotype (%),[9],9%
same,Total Cell Count,[9],127
same,Population Apoptotic (%),[10],60%
same,Population Fragmented Nuclei (%),[10],8%
same,Population Healthy Nuclei (%),[10],84%
same,Population Hoechst High Intensity Objects (%),[10],4%
same,Population Membrane Permeable-Phenotype (%),[10],6%
same,Population Mitochondria Different-Phenotype (%),[10],13%
same,Population Mitotic Cells (%),[10],40%
same,Population Normal (%),[10],96%
same,Population Pyknosed Nuclei (%),[10],6%
same,Population Tubulin-Different-Phenotype (%),[10],16%
same,Total Cell Count,[10],78
same,Population Apoptotic (%),[11],57%
same,Population Fragmented Nuclei (%),[11],20%
same,Population Healthy Nuclei (%),[11],44%
same,Population Hoechst High Intensity Objects (%),[11],14%
same,Population Membrane Permeable-Phenotype (%),[11],65%
same,Population Mitochondria Different-Phenotype (%),[11],93%
same,Population Mitotic Cells (%),[11],42%
same,Population Normal (%),[11],85%
same,Population Pyknosed Nuclei (%),[11],34%
same,Population Tubulin-Different-Phenotype (%),[11],100%
same,Total Cell Count,[11],179
same,Population Apoptotic (%),[12],71%
same,Population Fragmented Nuclei (%),[12],17%
same,Population Healthy Nuclei (%),[12],50%
same,Population Hoechst High Intensity Objects (%),[12],8%
same,Population Membrane Permeable-Phenotype (%),[12],76%
same,Population Mitochondria Different-Phenotype (%),[12],100%
same,Population Mitotic Cells (%),[12],28%
same,Population Normal (%),[12],91%
same,Population Pyknosed Nuclei (%),[12],31%
same,Total Cell Count,[12],75
CN(c1ccccc1CNc1nc(Nc2ccc3c(c2)CC(=O)N3)ncc1C(F)(F)F)S(C)(=O)=O,Population Apoptotic (%),[3],40% and 75%
same,Population Healthy Nuclei (%),[3],44% and 89%
same,Population Hoechst High Intensity Objects (%),[3],7% and 4%
same,Population Mitochondria Different-Phenotype (%),[3],30% and 26%
same,Population Mitotic Cells (%),[3],59% and 25%
same,Population Normal (%),[3],92% and 95%
same,Population Tubulin-Different-Phenotype (%),[3],72% and 24%
same,Total Cell Count,[3],122 and 100
same,Population Apoptotic (%),[4],91% and 33%
same,Population Fragmented Nuclei (%),[4],23% and 11%
same,Population Healthy Nuclei (%),[4],59% and 85%
same,Population Hoechst High Intensity Objects (%),[4],17% and 6%
same,Population Membrane Permeable-Phenotype (%),[4],27% and 12%
same,Population Mitochondria Different-Phenotype (%),[4],37% and 32%
same,Population Normal (%),[4],82% and 93%
same,Population Tubulin-Different-Phenotype (%),[4],55% and 32%
same,Total Cell Count,[4],116 and 91
same,Population Fragmented Nuclei (%),[7],16%
same,Population Healthy Nuclei (%),[7],56% and 83%
same,Population Mitochondria Different-Phenotype (%),[7],57% and 45%
same,Population Normal (%),[7],81% and 96%
same,Population Tubulin-Different-Phenotype (%),[7],72% and 37%
same,Total Cell Count,[7],125 and 100
same,Population Apoptotic (%),[8],59% and 30%
same,Population Fragmented Nuclei (%),[8],13% and 10%
same,Population Healthy Nuclei (%),[8],53% and 78%
same,Population Hoechst High Intensity Objects (%),[8],19% and 8%
same,Population Mitochondria Different-Phenotype (%),[8],51% and 52%
same,Population Mitotic Cells (%),[8],40% and 69%
same,Population Normal (%),[8],80% and 91%
same,Population Tubulin-Different-Phenotype (%),[8],48% and 38%
same,Total Cell Count,[8],130 and 91
